Screening data from PubChem.
Sampled rows, rich in hits. Any-hit rate of the full collection: about 5.4%.
T cruzi inh: inhibitors of intracellular T. cruzi growth, primary screen, luminescence, NIH3T3 host cells; T. cruzi beta-gal in NIH3T3, 90 h; inhibition, % (concentration not given with the values); hit rate 1.4% among 300,000;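 active = mean inhibition across valid replicates above about 55%, limit read from the data; inconclusive = mean below that limit but half or more replicates reach it; inactive = mean below it, under half of replicates reach it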;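 note: signal also drops with host cell toxicity which is not excluded here; 0% = plate median of DMSO wells and 100% = zero luminescence signal; higher percent means less beta-gal luminescence so fewer parasites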
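System: NIH/3T3 fibroblasts plus reporter T. cruzi. Medium: DMEM plus 2% FBS. Probe or stimulus: 5000 reporter trypomastigotes per well. Compound: single 50 nL compound addition per well in DMSO. Incubation: co-culture of at least 90 h after 3 h attachment. Detection: GalScreen β-gal luminescence, detergent lysis, 60 min. Evaluation: parasite load inhibition, %.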
CSC inhib: cancer stem cell viability inhibitors, primary screen, luminescence | AID 2717, 2010 | hit rate 1.1% among 300,000 | cancer stem cell-like cells viability | inhibition, % at 7.5 µM; in the data active = inhibition above about 75%; inconclusive = no clear call, values can overlap the other calls; tested in HMLE shEcad cells
Mdm2-MdmX inh: inhibitors of human Mdm2-MdmX association, primary screen, cell-based, luminescence, split luciferase, SaOS-2, uHTS; SaOS-2 split-luciferase Mdm2/MdmX complementation; hit rate 3% among 330,000; Protein Mdm4 (Homo sapiens) + E3 ubiquitin-protein ligase Mdm2 (Homo sapiens), …; AID 485346, 2010; inhibition, % at 8 µM;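 active = inhibition of at least 50% at 8 µM in the primary screen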
aSyn UTR inh: MLPCN primary screen, SNCA 5' untranslated region. AID 1813, 2009. inhibition, % (tested at 7.5 µM). hit rate 0.82% among 300,000. alpha-synuclein 5'UTR reporter, inhibitor activity; in the data active = inhibition above about 60%; inconclusive = no clear call, values can overlap the other calls;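 note: H4 neuroglioblastoma cells stably carrying SNCA 5'UTR luciferase fusion; 0% = DMSO wells and 100% = positive control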
SKKanGAS inh: S. pyogenes SKKanGAS growth inhibitors in kanamycin, primary screen, streptokinase expression inhibitor project, SKKanGAS strain, BacTiter-Glo luminescence; hit rate 1.3% among 300,000; inhibition, % at 7.5 µM; 6 h;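 active = mean replicate score, as percent of positive control median, at least 50; inconclusive = mean below 50 but one replicate at or above 50; inactive = mean and every replicate below 50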;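 note: strain carries kanamycin resistance gene driven by streptokinase promoter and grows in 40 µg/ml kanamycin; loss of luminescence reflects streptokinase promoter inhibition or plain growth inhibition; 0% = median of DMSO wells and 100% = positive control at its reference dose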
Mdm2-MdmX conf: Mdm2-MdmX complex disruptors, retested hits, confirmation, luminescence, single concentration; shares compounds with Mdm2-MdmX inh; Mdm2-MdmX binding, luminescent assay; inhibition, % at 8 µM; hit rate 55% among 10,000; in the data active = inhibition above about 40%
FLuc counter: full-length luciferase signal inhibition, confirmation, counter-screen for Mdm2/MdmX interaction inhibitor project, cell-based, single concentration, SaOS-2; inhibition, % at 8 µM; SaOS-2 full-length luciferase counterscreen, luminescence; hit rate 77% among 6,200; shares compounds with Mdm2-MdmX inh;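 active = mean inhibition at 8 µM reaching about 37%, which flags the compound as non-specific, limit read from the data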;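 note: p53-null SaOS-2 cells with luciferase driven by a doxycycline-inducible promoter; compound on cells about two nights before reading with doxycycline added after day one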
* = called active by the depositor; ? = inconclusive; / = no result shown.

SMILES	T cruzi inh	CSC inhib	Mdm2-MdmX inh	aSyn UTR inh	SKKanGAS inh	Mdm2-MdmX conf	FLuc counter
COC(=O)[C@H]1[C@@H](C)N(Cc2ccccc2)C(=O)N[C@H]1c1cccc(C(F)(F)F)c1	-17.7	-5.8	37.0	25.1	-0.4	/	/
CN(C)CCSc1nc(-c2ccccc2)nc2c1CCC2	44.5	-3.7	11.1	3.3	-7.9	/	/
O=C(NCCNc1ccc([N+](=O)[O-])cc1)c1cccs1	-7.0	-5.6	-11.9	-5.5	-3.5	/	/
CCC(=O)Nc1cc2nn(-c3ccc(C)cc3)nc2cc1C	-1.5	-3.1	66.5*	80.3*	-32.4	67.2*	145.8*
COc1ccc([C@@H]2[C@@H]3C(=O)N(C(C)(C)C)C(=O)[C@@H]3[C@]3(Cc4ccccc4)C(=O)N(c4ccc(Br)cc4)C(=O)N23)cc1	8.9	12.5	62.9*	-21.1	-1.5	71.3*	35.6
C/C(=N\NC(=O)c1ccc(OC2CCCC2)cc1)c1ccc(O)cc1	2.8	-3.2	19.5	8.5	1.3	/	/
COc1ccc(C)cc1Nc1n[n+](-c2ccccc2)c(-c2c(Cl)cccc2Cl)s1	44.5	73.8	95.3*	54.2	5.5	89.0*	54.6*
Cc1ccc(-n2c(-c3ccccc3)c[n+]3c2CCc2ccccc2-3)c(C)c1	/	28.3	81.8*	/	/	65.5*	26.4
CC(C)CNC(=O)COC(=O)c1c2c(nc3ccccc13)/C(=C/c1cccs1)CC2	45.6	52.4	/	-110.2	22.7	/	/
Cc1ccc(-n2c(SCC(=O)N/N=C/c3c(C)nn(-c4ccccc4)c3C)nc3ccccc3c2=O)cc1	36.2	?	65.7*	27.1	27.9	46.8*	67.8*
CCOC(=O)c1ccc(N2CCOCC2)c(NC(=O)c2c(-c3ccccc3)noc2C)c1	10.5	53.1	60.0*	46.4	2.0	67.1*	54.0*
CCOC(=O)c1c(-c2ccccc2)oc2ccc(O)c(CN3CCCC3)c12	41.8	8.2	45.0	-38.5	-18.3	/	/
COCCNC(=O)C(c1ccc(Cl)cc1)N(C(=O)Cn1nnc2ccccc21)c1cccnc1 (configuration not stated)	-17.0	4.1	2.2	10.4	-3.9	/	/
CN1CC(c2ccccc2)C2(SC(=S)N(Cc3ccco3)C2=O)C12C(=O)Nc1ccccc12 (configuration not stated)	40.7	104.5*	75.5*	3.7	12.8	54.0*	51.4*
COc1ccccc1C(CC(=O)Nc1ccc(Cl)cc1)c1ccc(OC(C)C)cc1 (configuration not stated)	46.5	-1.2	17.8	8.6	28.2	/	/
O=C(c1ccc(S(=O)(=O)c2cccc(Cl)c2)c([N+](=O)[O-])c1)N1CCN(Cc2ccccc2)CC1	-32.2	/	94.2*	-8.2	0.1	85.1*	57.7*
O=C(/C=C/c1ccncc1)c1ccc2c(c1)OCCO2	2.0	14.7	42.7	-32.7	-6.4	/	/
CCCCN(C(=O)c1cccc2c(=O)c(C)c(-c3ccccc3)oc12)c1ccccc1	38.8	/	/	-18.9	2.3	/	/
COc1ccc(N(CC(=O)NCCC2=CCCCC2)S(=O)(=O)c2ccccc2F)cc1	3.8	-12.2	13.7	5.7	-10.5	/	/
O=C(/C=C/c1ccc(Cl)cc1Cl)OCC(=O)N1CCCC1	/	-10.1	-7.8	/	/	/	/
CCOc1ccc(/C=C2/SC(=S)N(CCC(=O)Nc3ccc(C(=O)O)cc3)C2=O)cc1	-0.6	-3.7	2.4	11.5	5.3	/	/
O=C(NCCc1cccs1)C(c1ccccc1)c1ccccc1	-10.8	10.9	5.1	-18.0	-10.8	/	/
O=C(N=Nc1c(O)[nH]c2ccc(F)cc12)c1ccc(NS(=O)(=O)c2cccs2)cc1	/	/	5.1	/	/	/	/
CN1CC(=O)N2C(c3ccc(Cl)cc3)c3[nH]c4ccccc4c3C[C@H]2C1=O (some centres not stated)	11.7	7.6	51.8*	-12.7	15.9	14.2	/
CCn1c(=O)cc(SCC(=O)N(C)Cc2ccccc2)c2ccccc21	5.7	-7.5	50.9*	30.7	0.2	30.2	/
SMILES	T cruzi inh	CSC inhib	Mdm2-MdmX inh	aSyn UTR inh	SKKanGAS inh	Mdm2-MdmX conf	FLuc counter
O=S(=O)(O)c1cc(O)c2c(O)c(N=Nc3cc(Cl)ccc3O)c(S(=O)(=O)O)cc2c1	-1.8	64.8	35.9	44.7	34.5	/	/
COc1cc(/C=C/C2=NNC(=O)CC2)cc(OC)c1OC	5.7	/	17.9	47.3	0.0	/	/
O=C(C#Cc1ccccc1)Nc1cccc(F)c1	20.0	114.0*	98.0*	-383.2	3.9	99.5*	30.5
CCC(CC)c1nnc(NC(=O)c2cccc(S(=O)(=O)N3CCc4ccccc43)c2)s1	1.9	39.8	0.9	-0.8	11.4	/	/
Cc1cc(-c2ccc(N=Nc3c(S(=O)(=O)O)cc4cc(S(=O)(=O)O)cc(N)c4c3O)c(C)c2)ccc1N=Nc1c(S(=O)(=O)O)cc2cc(S(=O)(=O)O)cc(N)c2c1O	/	65.0	62.4*	/	/	56.6*	47.8*
COCCn1c(SCC(=O)Nc2ccc(F)cc2F)nc2c([nH]c3ccccc32)c1=O	2.3	-5.9	55.4*	10.7	-9.4	53.0*	13.8
Cc1ccc(-c2nc(C3CCN(S(=O)(=O)c4ccc(C(F)(F)F)cc4)CC3)no2)cc1	13.2	9.3	55.8*	6.4	-11.2	2.6	/
CCOC(=O)c1c(-c2ccccc2)oc2ccc(OCC(O)CN(C)C)cc12 (configuration not stated)	33.3	23.0	73.7*	-29.7	-4.8	38.5	32.5
CC(NC(=O)c1cc(-c2ccc(Br)cc2)on1)c1ccccc1 (configuration not stated)	13.3	13.4	54.1*	-26.3	-3.7	7.5	/
C=CCC[C@H](Cc1ccc(F)cc1)C(=O)OC[C@@H](Cc1c[nH]c2ccccc12)NC(=O)[C@@H](CC=C)CC(=O)N(CCO)Cc1ccccc1	/	79.2*	85.9*	/	/	13.4	/
Cc1ccc(-c2nc(NC(=O)c3nn(C)cc3[N+](=O)[O-])sc2C)cc1	26.0	/	79.3*	99.4*	12.9	99.7*	52.7*
O=C(Nc1ccc(N2CCOCC2)c(S(=O)(=O)Nc2ccccc2Cl)c1)c1ccccc1	/	/	53.5*	/	/	13.7	/
COc1ccc(Nc2nccc(-c3cccc(N)c3)n2)cc1	23.3	27.6	65.2*	-15.7	-3.7	-13.4	/
Cc1cc(C)c(C(=O)NC2CCCc3c2cnn3-c2cccc(C)c2C)o1 (configuration not stated)	27.6	23.0	78.3*	23.9	-3.9	74.7*	42.9*
